Measurements published in ChEMBL document CHEMBL1127460, “Cancer chemopreventive 3-substituted-4-oxoretinoic acids” (J Med Chem, 1994).

Legend:
[1] = target: T1, Ornithine decarboxylase (Mus musculus) (UniProt P00860); test: Inhibition of TPA-induced ODC activity as percentage of the average no. of papillomas / mouse in groups of control mice was determined using papilloma assay; format: functional; set-up: concentration or dose not given beside the values
T1 sequence (whole entry): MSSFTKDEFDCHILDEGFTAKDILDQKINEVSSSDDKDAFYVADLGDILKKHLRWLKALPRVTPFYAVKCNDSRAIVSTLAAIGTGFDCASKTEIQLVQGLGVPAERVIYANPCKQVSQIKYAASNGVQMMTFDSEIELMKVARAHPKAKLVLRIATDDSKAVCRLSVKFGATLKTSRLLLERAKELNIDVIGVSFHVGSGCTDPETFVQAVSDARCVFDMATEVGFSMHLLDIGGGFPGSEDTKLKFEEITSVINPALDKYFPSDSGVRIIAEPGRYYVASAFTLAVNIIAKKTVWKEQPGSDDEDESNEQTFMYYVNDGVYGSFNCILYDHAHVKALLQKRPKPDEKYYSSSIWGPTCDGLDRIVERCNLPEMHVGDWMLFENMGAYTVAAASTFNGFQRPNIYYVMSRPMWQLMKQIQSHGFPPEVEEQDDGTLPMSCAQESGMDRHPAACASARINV
Procedure, shortened: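 CD-1 female mice, shaved skin, initiated once with 51.2 μg DMBA in 0.2 mL acetone. From two weeks later, TPA 2 nmol in acetone twice weekly to the same area for 12–15 weeks. Tumors per mouse counted at the end, 10–15 mice per group. Group averages are expressed as a percentage of controls and averaged across experiments.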

[2] = target: T1, Ornithine decarboxylase (Mus musculus); test: In vivo inhibition of ornithine de-carboxylase (ODC) activity induced by 12-0-tetradecanoylphorbol 13-acetate (TPA) in mouse skin; format: functional, organism-based
Procedure, shortened: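 Mouse-skin assay of TPA induction of ornithine decarboxylase, after Verma et al. Retinoid-treated groups are compared with TPA-induced controls. ODC activity is expressed as a percentage of control-group activity and averaged over the stated number of tests.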

Row | SMILES | Control [1] | Average [2]
1 | COC(=O)/C=C(C)/C=C/C=C(C)/C=C/C1=C(C)C(=O)C(Cc2ccccc2)CC1(C)C (stereo unspecified) | 78% | 56%
2 | COC(=O)/C=C(C)/C=C/C=C(C)/C=C/C1=C(C)C(=O)CCC1(C)C | 25% | 18%
3 | CCC1CC(C)(C)C(/C=C/C(C)=C/C=C/C(C)=C/C(=O)OC)=C(C)C1=O (stereo unspecified) | 68% | 31%
4 | C#CCC1CC(C)(C)C(/C=C/C(C)=C/C=C/C(C)=C/C(=O)O)=C(C)C1=O (stereo unspecified) | 64% | 47%
5 | C#CCC1CC(C)(C)C(/C=C/C(C)=C/C=C/C(C)=C/C(=O)OC)=C(C)C1=O (stereo unspecified) | 40% | 34%
6 | CC1=C(/C=C/C(C)=C/C=C/C(C)=C/C(=O)O)C(C)(C)CC(C)(C)C1=O | 25% | 26%
7 | CC1=C(/C=C/C(C)=C/C=C/C(C)=C/C(=O)O)C(C)(C)CC(C/C=C/c2ccccc2)C1=O (stereo unspecified) | 39% | 23%
8 | CC1=C(/C=C/C(C)=C/C=C/C(C)=C/C(=O)O)C(C)(C)CCC1=O (stereo in doubt; 3a) | 39% | 17%
9 | COC(=O)/C=C(C)/C=C/C=C(C)/C=C/C1=C(C)C(=O)C(C)CC1(C)C (stereo unspecified) | 27% | 28%
10 | CC1=C(/C=C/C(C)=C/C=C/C(C)=C/C(=O)O)C(C)(C)CC(Cc2ccccc2)C1=O (stereo unspecified) | 38% | 34%
11 | C=CCC1CC(C)(C)C(/C=C/C(C)=C/C=C/C(C)=C/C(=O)O)=C(C)C1=O (stereo unspecified) | 47% | 68%
12 | CC1=C(/C=C/C(C)=C/C=C/C(C)=C/C(=O)O)C(C)(C)CCC1 | 16% | 8%
13 | CC1=C(/C=C/C(C)=C/C=C/C(C)=C/C(=O)Nc2ccc(O)cc2)C(C)(C)CCC1 | 89% | 60%
14 | COC(=O)/C=C(C)/C=C/C=C(C)/C=C/C1=C(C)C(=O)C(C)(C)CC1(C)C | 22% | 22%
15 | C=CCC1CC(C)(C)C(/C=C/C(C)=C/C=C/C(C)=C/C(=O)OC)=C(C)C1=O (stereo unspecified) | 42% | 56%
16 | COC(=O)/C=C(C)/C=C/C=C(C)/C=C/C1=C(C)C(=O)C(C/C=C/c2ccccc2)CC1(C)C (stereo unspecified) | 20% | 31%
17 | CC1=C(/C=C/C(C)=C/C=C/C(C)=C/C(=O)O)C(C)(C)CC(C)C1=O (stereo unspecified) | 29% | 26%
18 | CCC1CC(C)(C)C(/C=C/C(C)=C/C=C/C(C)=C/C(=O)O)=C(C)C1=O (stereo unspecified) | 57% | 40%
